Among the data in ChEMBL document CHEMBL1158394, “Diversity-oriented synthesis of furo[3,2-f]chromanes with antimycobacterial activity” (Eur J Med Chem, 2009) are MIC95 values, retold here.

≈ marks a conversion by molar mass, not a printed value. A value given as a limit tells only on which side of the number the result lay.

The experiment deals with Mycobacterium tuberculosis variant bovis BCG. Nature of the experiment: Antimycobacterial activity against Mycobacterium bovis BCG Pasteur after 6 days by microdilution resazurin assay. Format: functional. Conditions: 144 h. Put shortly: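 Microdilution resazurin assay with M. bovis BCG inoculum grown in Dubos medium with 10% ADC. Drugs (DMSO stocks of 50 mg/mL) are twofold serially diluted in 96-well plates, with DMSO and isoniazid controls, then incubated at 37 °C. Resazurin (0.01% w/v) is added and incubation continues 24 h. MIC95 is the amount giving >95% growth inhibition, in µg/mL. Duplicate runs in two independent experiments.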
On the technique in general: In broth dilution the organism is exposed to a series of concentrations in liquid medium.
Take `Cc1c(-c2ccncc2)oc2ccc3c(c12)C=CC(C)(C)O3`: the MIC95 is 6.2 µg/mL (≈ 21.3 µM). As for `CC1(C)C=Cc2c(ccc3oc(-c4ccncc4)cc23)O1`, the figure is 6.2 µg/mL (≈ 22.4 µM); as for `Cc1c2c(c3cc(/C=C/c4cccnc4)oc3c1C)CCC(C)(C)O2`, 6.2 µg/mL (≈ 18.6 µM); as for `Cc1c2c(c3cc(-c4ccncc4)oc3c1C)CCC(C)(C)O2`, 3.1 µg/mL (≈ 10.1 µM). For `CC1(C)CCc2c(ccc3oc(-c4cccnc4)c(CCCO)c23)O1`, the MIC95 is 6.2 µg/mL (≈ 18.4 µM). To `Cc1c2c(c3cc(-c4cnccn4)oc3c1C)CCC(C)(C)O2` belongs 25 µg/mL (≈ 81.1 µM); to `Cc1c2c(c3cc(-c4cccnc4)oc3c1C)CCC(C)(C)O2`, 3.1 µg/mL (≈ 10.1 µM).

In the case of `Cc1c2c(c3cc(Cc4ccc(Cl)cc4)oc3c1C)CCC(C)(C)O2`, the MIC95 is greater than 100 µg/mL.

`Cc1c2c(c3cc(Cc4cccs4)oc3c1C)CCC(C)(C)O2` yielded an MIC95 greater than 100 µg/mL. As for `Cc1c2c(c3cc(-c4ccc(NCCCN(C)C)nc4)oc3c1C)CCC(C)(C)O2`, the figure is 6.2 µg/mL (≈ 15.2 µM); as for `Cc1c2c(c3cc(-c4ccc(Cl)nc4)oc3c1C)CCC(C)(C)O2`, greater than 100 µg/mL; as for `CC(=O)OCc1cc2c3c(c(C)c(C)c2o1)OC(C)(C)CC3`, greater than 100 µg/mL. As for `Cc1c2c(c3cc(CCC(=O)N4CCOCC4)oc3c1C)CCC(C)(C)O2`, the figure is greater than 100 µg/mL; as for `Cc1c2c(c3cc(Cc4cccnc4)oc3c1C)CCC(C)(C)O2`, 6.2 µg/mL (≈ 19.3 µM). As for `Cc1c2c(c3cc(CCc4cccnc4)oc3c1C)CCC(C)(C)O2`, the figure is 3.1 µg/mL (≈ 9.24 µM); as for `CC1(C)CCc2c(ccc3oc(-c4ccncc4)c(CCCO)c23)O1`, 12.5 µg/mL (≈ 37 µM); as for `Cc1c2c(c3cc(-c4ccccn4)oc3c1C)CCC(C)(C)O2`, greater than 100 µg/mL.

The compound `Cc1c2c(c3cc(-c4ccc[n+]([O-])c4)oc3c1C)CCC(C)(C)O2` registered an MIC95 of 12.5 µg/mL (≈ 38.7 µM). In turn, `Cc1c2c(c3cc(-c4ccc(-c5nn[nH]n5)nc4)oc3c1C)CCC(C)(C)O2` gave an MIC95 of 25 µg/mL (≈ 66.6 µM). To `Cc1c2c(c3cc(-c4cccs4)oc3c1C)CCC(C)(C)O2` belongs greater than 100 µg/mL. As for `COC(=N)c1ccc(-c2cc3c4c(c(C)c(C)c3o2)OC(C)(C)CC4)cn1`, the figure is 6.2 µg/mL (≈ 17 µM). As for `NNC(=O)c1ccncc1` [ISONIAZID], the figure is 0.4 µg/mL (≈ 2.92 µM).
